The results in this text go back to ChEMBL document CHEMBL3102712, “Targeting the Warburg Effect in cancer; relationships for 2-arylpyridazinones as inhibitors of the key glycolytic enzyme 6-phosphofructo-2-kinase/2,6-bisphosphatase 3 (PFKFB3)” (Bioorg Med Chem, 2014).

Molecules are shown by their SMILES. pIC50: −log10 of the molar value. Active and inactive are the calls of the source. The rule behind the calls is not given here. Bounds are passed on as bounds.

As usually defined, the pIC50 is −log10 of the IC50, conventionally taken in molar units. What is called inhibition is the relative decrease from the control value, in per cent.

For series [1], the target named is T1, 6-phosphofructo-2-kinase/fructose-2,6-bisphosphatase 3 (Homo sapiens, UniProt Q16875). The series is described as follows: Inhibition of human recombinant GST-tagged PFKFB3 expressed in Escherichia coli BL21(DE3) using fructose 6-phosphate as substrate preincubated for 30 mins before substrate addition measured after 60 mins by kinase-glo assay. Put shortly:
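GST-tagged human PFKFB3 was purified on glutathione sepharose. The compound was preincubated with enzyme for 30 min at 30 °C in 40 mM Tris pH 7.5, 20 mM MgCl2, 0.1 mg/mL BSA. ATP and F6P were then added in buffer containing 25 µM ATP and 1.25 mM F6P, for 60 min at 30 °C. Remaining ATP was read by Kinase-Glo luminescence. IC50 came from nonlinear regression, mean ± SD of ≥3 independent experiments.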

The target of series [2] is T1, 6-phosphofructo-2-kinase/fructose-2,6-bisphosphatase 3. As to the kind of experiment: Inhibition of PFKFB3-mediated glycolysis in human MDA-MB-231 cells assessed as extracellular acidification rate at 10 uM after 60 mins. Type of series: cell-based. Put shortly: (§1)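 MDA-MB-231 cells were seeded at 15,000/well for 24 h, then switched to assay medium in an XF24 analyzer. After 2 baseline readings, compound (10 µM) was injected and ECAR tracked for 2 h. 2-Deoxyglucose (100 mM) was then injected as positive control and ECAR followed 32 min more. ECAR was expressed as % of baseline, with protein measured by BCA after RIPA lysis; n = 3.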

For series [3] the target is unchanged. The series is described as follows: Inhibition of PFKFB3 (unknown origin).
The target is the same in series [4]. The series is described as follows: Inhibition of PFKFB3-mediated glycolysis in human MDA-MB-231 cells assessed as extracellular acidification rate at 10 uM after 2 hrs. The series is classed as cell-based. The method in brief: as §1
The target is the same in series [5]. Conditions: 250 uM.
Series [6] is described as follows: Solubility of the compound. Type of series: physicochemical.
Series [7] addresses T1, 6-phosphofructo-2-kinase/fructose-2,6-bisphosphatase 3. As to the kind of experiment: Inhibition of PFKFB3 in human HeLa cells assessed as reduction of lactate secretion at IC50 after 8 hrs. Type of series: cell-based.
Series [8] shares this target. The series is described as follows: Inhibition of PFKFB3 in human HeLa cells assessed as reduction of fructose 2,6-bisphosphate level at IC50 after 8 hrs. The series is classed as cell-based.

T1 sequence (Q16875 whole entry): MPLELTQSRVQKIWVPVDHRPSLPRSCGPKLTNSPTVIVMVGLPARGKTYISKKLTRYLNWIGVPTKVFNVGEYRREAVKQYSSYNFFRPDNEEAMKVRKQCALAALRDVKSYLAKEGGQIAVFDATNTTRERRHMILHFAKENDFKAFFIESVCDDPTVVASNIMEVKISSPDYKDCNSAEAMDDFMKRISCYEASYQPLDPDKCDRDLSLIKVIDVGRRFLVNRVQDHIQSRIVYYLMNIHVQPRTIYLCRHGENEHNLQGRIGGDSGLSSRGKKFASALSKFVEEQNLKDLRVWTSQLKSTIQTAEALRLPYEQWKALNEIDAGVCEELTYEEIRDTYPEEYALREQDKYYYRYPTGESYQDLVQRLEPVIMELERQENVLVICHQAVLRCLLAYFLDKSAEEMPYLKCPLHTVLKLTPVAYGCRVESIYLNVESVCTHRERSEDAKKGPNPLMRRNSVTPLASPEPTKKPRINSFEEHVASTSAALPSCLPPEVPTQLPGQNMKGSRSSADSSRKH

On to `CCOC(=O)c1cn(-c2cnn(-c3ccccc3)c(=O)c2N2CC3(COC3)C2)nn1`, for which, in series [1], the pIC50 is 4.26.
Turning to `O=c1c(Br)c(N2CC3(COC3)C2)cnn1-c1ccccc1`, the pIC50 in series [1] was under 3.00.
Regarding `CCOc1c(-n2nnc(C(C)=O)c2C)cnn(-c2ccccc2)c1=O`, the pIC50 in series [1] is under 3.00.
Consider `CC(=O)c1nnn(-c2cnn(-c3ccc(Cl)cc3)c(=O)c2Br)c1C`, for which the pIC50 in series [1] is 5.15. In series [2], the inhibition stood at 30%.
As for `CC(=O)c1nnn(-c2cnn(Cc3ccc(I)cc3)c(=O)c2Br)c1C`, the pIC50 in series [1] was 5.06.
Take `CC(=O)c1nnn(-c2cnn(-c3ccccc3)c(=O)c2C(C)C)c1C`: the pIC50 in series [1] is under 3.30.
With `O=C(/C=C/c1cccnc1)c1ccncc1`, in series [3], the pIC50 is 4.60. For the same compound, in series [4], the inhibition entry was “inactive”.
With `O=C(/C=C/c1ccc2ccccc2n1)c1ccncc1`, the pIC50 in series [1] is under 3.00. In series [5], this compound had an inhibition of 26%.
For the compound `CC(=O)c1nnn(-c2cnn(-c3cncnc3)c(=O)c2Br)c1C`, in series [1], the pIC50 is 5.02. In addition, the inhibition in series [2] was found to be 30%.
On to `CC(=O)c1nnn(-c2cnn(Cc3ccccc3)c(=O)c2Br)c1C`, for which the pIC50 in series [1] is 5.47.
With `CC(=O)c1nnn(-c2cnn(-c3ccc(OC(F)(F)F)cc3)c(=O)c2Br)c1C`, in series [1], the negative logarithm of the IC50 (pIC50) was 5.04. In addition, in series [2], the inhibition was determined as 30%.
Take `CC(=O)c1nnn(-c2cnn(-c3ccc(C#N)cc3)c(=O)c2Br)c1C`: the negative logarithm of the IC50 (pIC50) in series [1] is 5.08.
Take `O=c1c(Br)c(N2CCOCC2)cnn1-c1ccccc1`: the pIC50 in series [1] is under 3.00.
Regarding `O=c1c(Br)c(NCC2CCCO2)cnn1-c1ccccc1` (stereo unspecified), the pIC50 in series [1] is under 3.00.
Same read-out and setting: as for `CC(=O)c1nnn(-c2cnn(Cc3ccccc3)c(=O)c2)c1C`, the figure is under 2.00; as for `NC(=O)CNc1cnn(-c2ccccc2)c(=O)c1Br`, under 3.00.
In series [3], `O=C(c1ccncc1)c1cc2c(ccc3ccccc32)[nH]1` had a pIC50 of under 3.00. Moreover, in series [6], the solubility result is “Insoluble”.
Take `CC(=O)c1nnn(-c2cnn(-c3ccccc3)c(=O)c2I)c1C`: the pIC50 in series [1] was 4.89.
On to `CC(=O)c1nnn(-c2cnn(-c3ccccc3)c(=O)c2Cl)c1C`, for which the pIC50 in series [1] was 4.59.
For the compound `O=c1c(-c2ccc(O)cc2)coc2c(O)c(O)ccc12`, the inhibition is over 30% in series [7] and 40% in series [8].
For `CC(=O)c1nnn(-c2cnn(CCc3ccccc3)c(=O)c2Br)c1C`, the negative-log IC50 (pIC50) in series [1] is 5.59.
The same measure, in the same setting: as for `CC(=O)c1nnn(-c2cnn(Cc3ccc(NCCN(C)C)cc3)c(=O)c2Br)c1C`, the figure is under 3.30.
For `CC(=O)c1nnn(-c2cnn(-c3ccccc3)c(=O)c2Br)c1C`, the pIC50 in series [1] was 5.13. Also, in series [4], the inhibition entry is “inactive”.
Regarding `O=C(O)c1ccc(NS(=O)(=O)c2cccc3ccccc23)cc1O`, the pIC50 in series [3] and in series [1] was 4.57 throughout.
On to `N#Cc1cccc2c1CCN(c1cnn(-c3ccccc3)c(=O)c1Br)C2`, for which, in series [1], the pIC50 is under 3.30.
On to `CC(=O)c1nnn(-c2cnn(CCCc3ccccc3)c(=O)c2Br)c1C`, for which the pIC50 in series [1] was 4.96. For the same compound, the inhibition in series [2] came to 30%.
